Ends that are not written are not given here.
Columns and labels:
[1] = tested on: Antibodies used in the EIA; assay: Cross-reactivity of the antibodies used in the phoenixin EIA; format: binding
[2] = tested on: dispersed, primary rat pituitary cultures; assay: Static incubation of dispersed anterior pituitary cells, hormone release; format: cell-based; conditions: for GnRH-stimulated LH release: female pituitary cultures, overnight (24-hour) pretreatment, then GnRH for one hour, Figure 3A and B
Procedure, shortened: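 Rat anterior pituitary cells were trypsin-dispersed and cultured 48 h in tubes (MEM, 10% horse serum, 37°C). Cultures were pretreated 24 h with medium or peptide fragments. Medium was replaced by M199 with 0.1% BSA, 2×10⁻⁵ M bacitracin and 20 mM HEPES, with the same pretreatment. Cells were incubated 30 or 60 min at 37°C ± GnRH, and the incubation was ended by centrifugation. LH was measured by RIA (RP-3 standards) as mean ± SEM.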

[3] = tested on: PNX antiserum; conditions: rabbit polyclonal antiserum; ref Phoenix Pharmaceuticals, Inc; cited from earlier work
[4] = tested on: pituitary and ovary cell membranes; assay: Preliminary binding of phoenixin-20 to pituitary and ovary cell membranes; set-up: species or system rat; conditions: data not shown; for displacement of phoenixin-20 binding: pituitary and ovary cell membranes, female rat donors
[5] = tested on: GnRH receptor; assay: RT-PCR of GnRH receptor mRNA in dispersed primary pituitary cell cultures; format: cell-based, rat
Procedure, shortened: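 Dispersed primary rat anterior pituitary cultures were pretreated overnight with the peptide: male cultures with or without GnRH, female cultures without GnRH. RNA was extracted and reverse-transcribed with oligo d(T) and MMLV RT. SYBR Green real-time PCR was run with primer efficiencies >85%. Changes were calculated by delta delta Ct, normalised to HPRT-1, and compared by t test.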

[6] = tested on: male pituitary cells; assay: LH release from similarly prepared male pituitary cells; format: cell-based, rat; conditions: Supplemental Figure 2
[7] = tested on: GnRH receptor; assay: RT-PCR of GnRH receptor message in alphaT3-1 gonadotroph cells; format: cell-based, mouse; conditions: alphaT3-1 cells; normalized to GAPDH; Figure 3E
Procedure, shortened: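 Mouse αT3-1 gonadotroph cells were exposed to the peptide. RNA was reverse-transcribed using oligo d(T) and MMLV reverse transcriptase. GnRH receptor message was quantified by SYBR Green real-time PCR with primer efficiencies >85%, using the delta delta Ct method with GAPDH normalisation. Groups were compared by t test.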

[8] = tested on: cFos; assay: RT-PCR of cFos message in alphaT3-1 gonadotroph cells; format: cell-based, mouse; conditions: alphaT3-1 cells; not shown
[9] = tested on: dispersed pituitary cells from random cycle, female donors; assay: Dynamic; format: cell-based, rat; conditions: 1000nM phoenixin-20 for 24 hours
Procedure, shortened: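 Rat anterior pituitary cells from random-cycle females, trypsin-dispersed (0.1%), cultured 48 h at 37°C in MEM with 10% horse serum. Pretreated 24 h with medium or 1000nM amidated 20-residue peptide, resuspended in M199/0.1% BSA/bacitracin/20 mM HEPES; ~2 million cells perifused on Bio-Gel P2 columns (0.05 ml/min). Peptide present throughout. 5-min fractions: basal, 10 nM GnRH 50 min, medium 50 min, 60 mM KCl 10 min, medium 40 min. LH by RIA (RP-3 standards); mean ± SEM.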

DVQPPGLKVWSDPF-NH2 [phoenixin-14]
cross-reaction with the antibodies used in the EIA [1]: 100% | GnRH-stimulated LH release [2]: potentiated | cross-reactivity with PNX antiserum in radioimmunoassay [3]: 100%

angiotensin II (DRVYIHPF; Angiotensin-2; UniProt P01019 25-32, looked up) [reference compound]
cross-reaction with the antibodies used in the EIA [1]: 0%

gonadotropin releasing hormone [gonadotropin-releasing hormone]
displacement of phoenixin-20 binding [4]: not displaced

phoenixin
GnRH receptor messenger RNA ([5]; dispersed pituitary cultures pretreated with phoenixin, medium alone, Figure 3D): increased | GnRH receptor expression in the absence of GnRH ([5]; primary pituitary cell cultures from female donors, Figure 3G): significantly increased | basal release of LH, ACTH, prolactin, growth hormone, or TSH ([2]; dispersed, primary rat pituitary cultures, data not shown): did not alter

phoenixin-20: 20 amino acid amidated form of phoenixin (AGIVQEDVQPPGLKVWSDPF-NH2; UniProt C0HLM6 47-66, looked up)
ability of GnRH to upregulate the expression of GnRH receptor ([5]; dispersed male anterior pituitary cell cultures, overnight pretreatment, Figure 3D): potentiated | cross-reaction with the antibodies used in the EIA [1]: 100% | specific binding to pituitary and ovary cell membranes ([4]; tissues from female rat donors, preliminary experiments): bound specifically | GnRH-stimulated LH release [2]: potentiated | cross-reactivity with PNX antiserum in radioimmunoassay [3]: 100% | LH release compared to medium alone [6]: no differences | GnRH receptor message [7]: increase | cFos message [8]: failed to attain significance | LH release when GnRH was included in the perifusate ([9]; 10 nM GnRH, Figure 3C): significantly enhanced | basal LH release during perifusion ([9]; then perifusion columns, no GnRH): did not alter

urocortin (DNPSLSIDLTFHLLRTLLELARTQSQRERAEQNRIIFDSV; ends and bridges not checked; UniProt P55089 83-122, looked up)
displacement of phoenixin-20 binding [4]: not displaced

— PMC3556183 (Journal of neuroendocrinology, 2013)
